ChEMBL document CHEMBL1153046, “Synthesis and antitumor activity of substituted triazolo[4,3-a]pyrimidin-6-sulfonamide with an incorporated thiazolidinone moiety” (2009)

Assays:
Type in all cases: functional
U-251 = experiment: Growth inhibition of human U251 cells after 48 hrs by sulforhodamine B assay; details: U-251, 48 h
Summary of the method: (§1)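 NCI 60-cell-line panel (nine cancer types), with cells grown in RPMI1640 plus 5% fetal calf serum and 2 mM L-glutamine. Cells are seeded at a density that depends on the line and preincubated 24 h. Compounds are then applied at a minimum of five 10-fold dilutions over a 5-log range with 48 h continuous exposure. Viability is read by SRB protein assay, and GI50 is derived from dose-response curves in units of 10^-5 M.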

IGROV-1 = experiment: Growth inhibition of human IGROV1 cells after 48 hrs by sulforhodamine B assay; details: IGROV-1, 48 h
Summary of the method: (§2)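 NCI 60-cell-line panel. Cells are grown in RPMI1640 with 5% fetal calf serum and 2 mM L-glutamine, seeded at a density set by growth characteristics, and preincubated 24 h. Compound is tested at a minimum of five concentrations at 10-fold dilution, with 48 h continuous exposure. Viability is read by sulforhodamine B protein assay. GI50, TGI and LC50 come from dose-response curves.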

SN12C = experiment: Growth inhibition of human SN12C cells after 48 hrs by sulforhodamine B assay; summary of the method: as §2
SK-MEL-5 = experiment: Growth inhibition of human SK-MEL-5 cells after 48 hrs by sulforhodamine B assay; details: SK-MEL-5, 48 h; summary of the method: as §2
LOX IMVI = experiment: Growth inhibition of human LOXIMVI cells after 48 hrs by sulforhodamine B assay; summary of the method: as §2
NCI-H226 = experiment: Growth inhibition of human NCI-H226 cells after 48 hrs by sulforhodamine B assay; details: NCI-H226, 48 h; summary of the method: as §2
OVCAR-8 = experiment: Growth inhibition of human OVCAR8 cells after 48 hrs by sulforhodamine B assay; details: OVCAR-8, 48 h; summary of the method: as §2
M14 = experiment: Growth inhibition of human M14 cells after 48 hrs by sulforhodamine B assay; details: M14, 48 h; summary of the method: as §2
T47D = experiment: Growth inhibition of human T47D cells after 48 hrs by sulforhodamine B assay; summary of the method: as §1
HL-60(TB) = experiment: Growth inhibition of human HL-60(TB) cells after 48 hrs by sulforhodamine B assay; details: HL-60, 48 h
Summary of the method: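 NCI 60-cell-line panel. Cells were grown in RPMI1640 with 5% fetal calf serum and 2 mM L-glutamine, seeded at a density suited to each line, and preincubated 24 h. Compounds were tested at a minimum of five concentrations at 10-fold dilutions over a 5-log range, with 48 h continuous exposure. Growth was read by sulforhodamine B protein staining, and GI50 was taken from dose-response curves.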

MCF7 = experiment: Antiproliferative activity against human MCF7 cells assessed as cell growth at 100 uM after 48 hrs by alamar blue assay; details: MCF7, 48 h, read-out: Activity
Summary of the method: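 NCI three-cell-line primary screen. Cells are seeded and preincubated in microtiter plates. Compound is added at a single 10^-4 M concentration and cultures are incubated 48 h. The end-point is read with alamar blue. Results are given as percent growth relative to untreated control cells.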

SF-268 = experiment: Growth inhibition of human SF268 cells after 48 hrs by sulforhodamine B assay; details: SF-268, 48 h; summary of the method: as §2
SK-OV-3 = experiment: Growth inhibition of human SKOV3 cells after 48 hrs by sulforhodamine B assay; details: SK-OV-3, 48 h; summary of the method: as §2
HOP-92 = experiment: Growth inhibition of human HOP92 cells after 48 hrs by sulforhodamine B assay; details: HOP-92, 48 h; summary of the method: as §2
HCT-116 = experiment: Growth inhibition of human HCT116 cells after 48 hrs by sulforhodamine B assay; details: HCT-116, 48 h; summary of the method: as §2
K562 = experiment: Growth inhibition of human K562 cells after 48 hrs by sulforhodamine B assay; details: K562, 48 h; summary of the method: as §2
RXF 393 = experiment: Growth inhibition of human RXF393 cells after 48 hrs by sulforhodamine B assay; details: RXF 393, 48 h; summary of the method: as §2
NCI/ADR-RES = experiment: Growth inhibition of human NCI/ADR-RES cells after 48 hrs by sulforhodamine B assay; summary of the method: as §2
SNB-75 = experiment: Growth inhibition of human SNB75 cells after 48 hrs by sulforhodamine B assay; details: SNB-75, 48 h; summary of the method: as §1
MDA-MB-231 = experiment: Growth inhibition of human MDA-MB-231 cells after 48 hrs by sulforhodamine B assay; details: MDA-MB-231, 48 h; summary of the method: as §2
SW-620 = experiment: Growth inhibition of human SW620 cells after 48 hrs by sulforhodamine B assay; details: SW-620, 48 h; summary of the method: as §1
UO-31 = experiment: Growth inhibition of human UO31 cells after 48 hrs by sulforhodamine B assay; details: UO-31, 48 h; summary of the method: as §1
SF-295 = experiment: Growth inhibition of human SF295 cells after 48 hrs by sulforhodamine B assay; details: SF-295, 48 h; summary of the method: as §2
SK-MEL-2 = experiment: Growth inhibition of human SK-MEL-2 cells after 48 hrs by sulforhodamine B assay; details: SK-MEL-2, 48 h; summary of the method: as §2
UACC-62 = experiment: Growth inhibition of human UACC62 cells after 48 hrs by sulforhodamine B assay; details: UACC-62, 48 h; summary of the method: as §1
[1] = Growth inhibition of human Hs 578T cells after 48 hrs by sulforhodamine B assay; summary of the method: as §2
HOP-62 = experiment: Growth inhibition of human HOP62 cells after 48 hrs by sulforhodamine B assay; details: HOP-62, 48 h; summary of the method: as §2
ACHN = experiment: Growth inhibition of human ACHN cells after 48 hrs by sulforhodamine B assay; summary of the method: as §2
[2] = read-out: LC50 (the source's name)

## COc1ccc(/C=N/c2nc3[nH]nc(C)n3c(=O)c2S(=O)(=O)NN2C(=O)C(CN3CCOCC3)SC2c2ccc(OC)cc2)cc1 (centres undefined)
U-251
  GI50: 40.4 µM
  LC50: > 100 µM
  TGI: > 100 µM
IGROV-1
  GI50: 26 µM
  LC50: > 100 µM
  TGI: 97.4 µM
SN12C
  GI50: 55.1 µM
  LC50: > 100 µM
  TGI: > 100 µM
SK-MEL-5
  GI50: 19 µM
  TGI: > 100 µM
SK-MEL-5; [2]
  CC50: > 100 µM
LOX IMVI
  GI50: 21.6 µM
  TGI: 62.4 µM
NCI-H226
  GI50: 53.6 µM
  LC50 (concentration killing 50% of cells): > 100 µM
  TGI: > 100 µM
OVCAR-8
  GI50: 31.4 µM
  TGI: > 100 µM
M14
  GI50: 67.4 µM
  LC50 (concentration killing 50% of cells): > 100 µM
  TGI: > 100 µM
T47D
  GI50: > 100 µM
  TGI: > 100 µM
HL-60(TB)
  GI50: 9.8 µM
  LC50: 74.3 µM
  TGI: 27.2 µM
MCF7
  growth at 100 µM: 64%
SF-268
  GI50: > 100 µM
  TGI: > 100 µM
SF-268; [2]
  CC50: > 100 µM
SK-OV-3
  GI50: > 100 µM
  TGI: > 100 µM
HOP-92
  GI50: 36.3 µM
  LC50: > 100 µM
  TGI: > 100 µM
HCT-116
  GI50: 29.7 µM
  LC50 (concentration killing 50% of cells): > 100 µM
  TGI: 97.3 µM
K562
  GI50: 13 µM
  LC50: 80.5 µM
  TGI: 32.3 µM
RXF 393
  GI50: 15 µM
  TGI: > 100 µM
RXF 393; [2]
  CC50: > 100 µM
NCI/ADR-RES
  GI50: 43.1 µM
  TGI: > 100 µM
SNB-75
  GI50: 57.3 µM
  TGI: > 100 µM
MDA-MB-231
  GI50: 25.3 µM
  LC50 (50% lethal concentration): > 100 µM
  TGI: > 100 µM
SW-620
  GI50: 47.1 µM
UO-31
  GI50: 39.6 µM
  LC50: > 100 µM
  TGI: > 100 µM
SF-295
  GI50: 33.2 µM
  LC50 (concentration killing 50% of cells): > 100 µM
  TGI: > 100 µM
SK-MEL-2
  GI50: 99.3 µM
  LC50 (concentration killing 50% of cells): > 100 µM
  TGI: > 100 µM
UACC-62
  GI50: 25.4 µM
  TGI: > 100 µM
UACC-62; [2]
  CC50: > 100 µM
[1]
  GI50: 41.1 µM
  LC50 (concentration killing 50% of cells): > 100 µM
  TGI: > 100 µM
HOP-62
  GI50: 86.6 µM
  LC50: > 100 µM
  TGI: > 100 µM
ACHN
  GI50: 23.1 µM
  TGI: 92.6 µM
ACHN; [2]
  CC50: > 100 µM
